Seven molecules from ChEMBL document CHEMBL1926597, “Isoflavonoids and coumarins from Glycyrrhiza uralensis: antibacterial activity against oral pathogens and conversion of isoflavans into isoflavan-quinones during purification” (J Nat Prod, 2011) can be followed below.

SMILES strings stand for the structures. The source made the active and inactive calls. The rule behind the calls is not given here.

Assay [1] relates to Prevotella intermedia. In words: Antibacterial activity against Prevotella intermedia ATCC 25611 assessed as growth inhibition at 1.25 to 10 ug/ml after 24 hrs by microplate dilution assay. Format: functional, organism-based. Summed up:
(§1)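 Todd Hewitt broth with hemin (10 μg/mL) and vitamin K (1 μg/mL). 24-h cultures were diluted to OD660 0.2 and mixed 1:1 with serial dilutions in broth (compounds 10 to 1.25 μg/mL; penicillin G 2.5 to 0.00625 μg/mL). Plates were incubated 24 h at 37 °C anaerobically (N2–H2–CO2 75:10:15), then OD660 was read against no-compound control wells. Triplicates were given as mean ± SD; Student's t test was applied when inhibition was ≥20%.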

Assay [2] concerns Streptococcus mutans. The assay can be described thus: Antibacterial activity against Streptococcus mutans ATCC 25175 assessed as growth inhibition at 1.25 to 10 ug/ml after 24 hrs by microplate dilution assay. Format: functional, organism-based.
Assay [3] deals with Streptococcus sobrinus. In words: Antibacterial activity against Streptococcus sobrinus ATCC 33478 assessed as growth inhibition at 1.25 to 10 ug/ml after 24 hrs by microplate dilution assay. In kind it is functional, organism-based.
Assay [4] concerns Streptococcus sobrinus. The assay can be described thus: Antibacterial activity against Streptococcus sobrinus ATCC 33478 assessed as growth inhibition at 10 ug/ml after 24 hrs by microplate dilution assay. In kind it is functional, organism-based.
Assay [5] deals with Streptococcus mutans. In words: Antibacterial activity against Streptococcus mutans ATCC 25175 assessed as growth inhibition at 10 ug/ml after 24 hrs by microplate dilution assay. In kind it is functional, organism-based.
Assay [6] relates to Fusobacterium nucleatum. The assay can be described thus: Antibacterial activity against Fusobacterium nucleatum ATCC 25586 assessed as growth inhibition at 1.25 to 10 ug/ml after 24 hrs by microplate dilution assay. In kind it is functional, organism-based. Summed up: as §1
For assay [7], the system named is Porphyromonas gingivalis. The assay can be described thus: Antibacterial activity against Porphyromonas gingivalis ATCC 33277 assessed as growth inhibition at 1.25 to 10 ug/ml after 24 hrs by microplate dilution assay. Format: functional. Summed up: as §1
For assay [8], the system named is Streptococcus mutans. In words: Antibacterial activity against Streptococcus mutans ATCC 25175 assessed as growth inhibition at 0.00625 to 2.5 ug/ml after 24 hrs by microplate dilution assay. In kind it is functional, organism-based.
Assay [9] has as its system Porphyromonas gingivalis. In words: Antibacterial activity against Porphyromonas gingivalis ATCC 33277 assessed as growth inhibition at 0.00625 to 2.5 ug/ml ug/ml after 24 hrs by microplate dilution assay. In kind it is functional. Summed up: as §1
The subject of assay [10] is Streptococcus sobrinus. In words: Antibacterial activity against Streptococcus sobrinus ATCC 33478 assessed as growth inhibition at 0.00625 to 2.5 ug/ml after 24 hrs by microplate dilution assay. Format: functional, organism-based.
The subject of assay [11] is Prevotella intermedia. In words: Antibacterial activity against Prevotella intermedia ATCC 25611 assessed as growth inhibition at 0.00625 to 2.5 ug/ml ug/ml after 24 hrs by microplate dilution assay. Format: functional, organism-based. Summed up:
as §1

The test system of assay [12] is Fusobacterium nucleatum. The assay can be described thus: Antibacterial activity against Fusobacterium nucleatum ATCC 25586 assessed as growth inhibition at 0.00625 to 2.5 ug/ml ug/ml after 24 hrs by microplate dilution assay. Format: functional, organism-based. Summed up: as §1

Regarding `COc1cc2oc(=O)c(-c3ccc(O)cc3O)cc2c(OC)c1CC=C(C)C`, the “growth inhibition (GI)” value in the assay on Prevotella intermedia [1] was “Active”. Further, the “growth inhibition (GI)” value with Streptococcus mutans [2] and in the assay with Streptococcus sobrinus [3] was “inactive” throughout.
In the case of `COc1cc2c(c(OC)c1CC=C(C)C)C[C@H](C1=CC(=O)C(O)=C(CC=C(C)C)C1=O)CO2`, the “growth inhibition (GI)” value with Prevotella intermedia [1] is “Active”. Also, the “growth inhibition (GI)” value with Streptococcus mutans [2] and with Streptococcus sobrinus [3] was “inactive” in each case.
Take `CC(C)=CCc1cc(-c2coc3cc(O)cc(O)c3c2=O)c(O)cc1O`: the “growth inhibition (GI)” value with Prevotella intermedia [1] is “Active”. For the same molecule, the “growth inhibition (GI)” value in the assay with Streptococcus mutans [2] and in the assay on Streptococcus sobrinus [3] was “inactive” in each case.
In the case of `COc1c(CC=C(C)C)c(O)cc2c1C[C@H](c1ccc(O)c(CC=C(C)C)c1O)CO2`, the “growth inhibition (GI)” value in the assay on Prevotella intermedia [1], in the assay on Streptococcus sobrinus [4], with Streptococcus mutans [5], with Fusobacterium nucleatum [6] and with Porphyromonas gingivalis [7] was “Active” in each case.
Turning to `COc1cc2c(c(OC)c1CC=C(C)C)C[C@H](c1ccc(O)cc1O)CO2`, in the assay on Prevotella intermedia [1], the “growth inhibition (GI)” value is “Active”. In addition, the “growth inhibition (GI)” value with Streptococcus mutans [2] and in the assay on Streptococcus sobrinus [3] was “inactive” in each case.
For the molecule `CC1(C)S[C@@H]2[C@H](NC(=O)Cc3ccccc3)C(=O)N2[C@H]1C(=O)O`, the “growth inhibition (GI)” value with Streptococcus mutans [8], with Porphyromonas gingivalis [9], in the assay with Streptococcus sobrinus [10], with Prevotella intermedia [11] and with Fusobacterium nucleatum [12] was “Active” in each case.
As for `COc1c(CC=C(C)C)c(O)cc2oc(=O)c(-c3ccc(O)cc3O)cc12`, the “growth inhibition (GI)” value in the assay with Prevotella intermedia [1] was “Active”. In addition, the “growth inhibition (GI)” value in the assay with Streptococcus mutans [2] and in the assay on Streptococcus sobrinus [3] was “inactive” in each case.
